The text below walks through data of ChEMBL document CHEMBL2040768, “Synthesis, antimicrobial and cytotoxic activities of sulfone linked bis heterocycles” (Eur J Med Chem, 2012).

One assay concerns A549. Description: Cytotoxicity against human A549 cells up to 0.2 mM after 72 hrs by MTT assay. A general note: Tetrazolium dyes change colour on reduction, which living cells bring about.
Assay [1] concerns Pseudomonas aeruginosa. Description: Antibacterial activity against Pseudomonas aeruginosa at 100 ug/ml after 24 hrs by agar well diffusion method. The class given is functional. Particulars: for zone of inhibition at 100 µg/mL: read-out: DIZ. Summed up: (§1)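 Agar well diffusion. Nutrient plates swabbed with 24 h broth culture of the bacterium; 6 mm wells bored and loaded with DMSO solutions of compound (wells at 50 and 100 per well). Chloramphenicol positive control, DMSO negative control. Plates held 37 °C, 24 h; inhibition zone diameter (mm) measured, mean of duplicates.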

Assay [2] relates to Staphylococcus aureus. Description: Antibacterial activity against Staphylococcus aureus at 50 ug/ml after 24 hrs by agar well diffusion method. Particulars: for zone of inhibition at 50 µg/mL: read-out: DIZ. In kind it is functional. The gist of the method:
as §1
(Agar diffusion results depend on both activity and mobility in agar.)

The subject of assay [3] is Penicillium chrysogenum. Description: Antifungal activity against Penicillium chrysogenum at 100 ug/ml after 48 hrs by agar well diffusion method. Particulars: for zone of inhibition at 100 µg/mL: read-out: DIZ. In kind it is functional. The gist of the method: (§2)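 Fungal agar well diffusion. Plates swabbed with fungal culture, 6 mm wells filled with DMSO solutions of compound (50 and 100 per well). Ketoconazole positive and DMSO negative controls. Plates incubated 28 °C for 48 h; zone of inhibition diameter (mm) read, average of duplicates.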

In assay [4] the test system is Penicillium chrysogenum. Description: Antifungal activity against Penicillium chrysogenum at 50 ug/ml after 48 hrs by agar well diffusion method. In kind it is functional. Particulars: for zone of inhibition at 50 µg/mL: read-out: DIZ. The gist of the method:
as §2

In assay [5] the test system is Aspergillus niger. Description: Antifungal activity against Aspergillus niger at 50 ug/ml after 48 hrs by agar well diffusion method. In kind it is functional. The following applies: for zone of inhibition at 50 µg/mL: read-out: DIZ. Summed up: as §2
The subject of assay [6] is Bacillus subtilis. Description: Antibacterial activity against Bacillus subtilis at 50 ug/ml after 24 hrs by agar well diffusion method. The class given is functional. The following applies: for zone of inhibition at 50 µg/mL: read-out: DIZ. The gist of the method:
as §1

Assay [7] concerns Pseudomonas aeruginosa. Description: Antibacterial activity against Pseudomonas aeruginosa at 50 ug/ml after 24 hrs by agar well diffusion method. The class given is functional. Particulars: for zone of inhibition at 50 µg/mL: read-out: DIZ. The gist of the method: as §1
In assay [8] the test system is Klebsiella pneumoniae. Description: Antibacterial activity against Klebsiella pneumoniae at 100 ug/ml after 24 hrs by agar well diffusion method. In kind it is functional. Particulars: for zone of inhibition at 100 µg/mL: read-out: DIZ. Summed up: as §1
Assay [9] deals with Staphylococcus aureus. Description: Antibacterial activity against Staphylococcus aureus at 100 ug/ml after 24 hrs by agar well diffusion method. In kind it is functional. Particulars: for zone of inhibition at 100 µg/mL: read-out: DIZ. Summed up:
as §1

For assay [10], the system named is Bacillus subtilis. Description: Antibacterial activity against Bacillus subtilis at 100 ug/ml after 24 hrs by agar well diffusion method. In kind it is functional. Particulars: for zone of inhibition at 100 µg/mL: read-out: DIZ. The gist of the method: as §1
Assay [11] relates to Aspergillus niger. Description: Antifungal activity against Aspergillus niger at 100 ug/ml after 48 hrs by agar well diffusion method. The class given is functional. Particulars: for zone of inhibition at 100 µg/mL: read-out: DIZ. Summed up:
as §2

Assay [12] concerns Klebsiella pneumoniae. Description: Antibacterial activity against Klebsiella pneumoniae at 50 ug/ml after 24 hrs by agar well diffusion method. In kind it is functional. The following applies: for zone of inhibition at 50 µg/mL: read-out: DIZ. Summed up: as §1

The source made the active and inactive calls. The calls are words filed in the database; no cut-off is given here.

As to `Cc1ccc(NS(=O)(=O)Cc2nnc(CS(=O)(=O)c3c[nH]cc3S(=O)(=O)c3ccc(C)cc3)s2)cc1`, the outcome with A549 was inactive. The zone of inhibition at 100 µg/mL in the assay with Pseudomonas aeruginosa [1] stood at 14 mm; with Penicillium chrysogenum [3] it was 19 mm; with Klebsiella pneumoniae [8], 21 mm; with Staphylococcus aureus [9], 16 mm; in the assay with Bacillus subtilis [10], 19 mm; in the assay on Aspergillus niger [11], 17 mm. Moreover, the zone of inhibition at 50 µg/mL in the assay with Staphylococcus aureus [2] turned out to be 14 mm; in the assay on Penicillium chrysogenum [4], 16 mm; with Aspergillus niger [5], 14 mm; in the assay on Bacillus subtilis [6], 17 mm; in the assay with Pseudomonas aeruginosa [7], 13 mm; in the assay with Klebsiella pneumoniae [12] it was 19 mm.

On to `Cc1ccc(NS(=O)(=O)Cc2nnc(CS(=O)(=O)c3c[nH]nc3S(=O)(=O)c3ccc(C)cc3)s2)cc1`, for which the result in the assay on A549 was inactive. Besides, the zone of inhibition at 100 µg/mL in the assay on Pseudomonas aeruginosa [1] was found to be 11 mm; with Penicillium chrysogenum [3], 13 mm; with Klebsiella pneumoniae [8] it was 15 mm; in the assay with Staphylococcus aureus [9] it was 14 mm; in the assay with Bacillus subtilis [10] it was 13 mm; with Aspergillus niger [11] it was 13 mm. Also, the zone of inhibition at 50 µg/mL in the assay with Staphylococcus aureus [2] stood at 12 mm; in the assay on Penicillium chrysogenum [4], 11 mm; with Aspergillus niger [5] it was 10 mm; in the assay with Bacillus subtilis [6], 10 mm; in the assay with Pseudomonas aeruginosa [7], 8 mm; in the assay with Klebsiella pneumoniae [12], 13 mm.

Take `Nn1c(CS(=O)(=O)Nc2ccc(Cl)cc2)nnc1CS(=O)(=O)C1CNN=C1S(=O)(=O)c1ccc(Cl)cc1` (stereo unspecified): the result with A549 was inactive. Further, the zone of inhibition at 100 µg/mL in the assay with Pseudomonas aeruginosa [1] was 24 mm; in the assay on Penicillium chrysogenum [3], 32 mm; with Klebsiella pneumoniae [8] it was 30 mm; in the assay with Staphylococcus aureus [9], 27 mm; in the assay on Bacillus subtilis [10] it was 27 mm; in the assay on Aspergillus niger [11] it was 30 mm. Also, the zone of inhibition at 50 µg/mL with Staphylococcus aureus [2] is 25 mm; in the assay on Penicillium chrysogenum [4] it was 29 mm; in the assay on Aspergillus niger [5], 28 mm; in the assay on Bacillus subtilis [6], 24 mm; in the assay with Pseudomonas aeruginosa [7], 21 mm; in the assay on Klebsiella pneumoniae [12], 28 mm.

With `Nn1c(CS(=O)(=O)Nc2ccccc2)nnc1CS(=O)(=O)c1c[nH]nc1S(=O)(=O)c1ccccc1`, the outcome in the assay on A549 was inactive. Moreover, the zone of inhibition at 100 µg/mL in the assay with Pseudomonas aeruginosa [1] amounted to 17 mm; with Penicillium chrysogenum [3], 23 mm; in the assay with Klebsiella pneumoniae [8], 26 mm; in the assay on Staphylococcus aureus [9] it was 21 mm; in the assay on Bacillus subtilis [10] it was 23 mm; with Aspergillus niger [11] it was 23 mm. The zone of inhibition at 50 µg/mL was found to be 19 mm in the assay with Staphylococcus aureus [2]; 20 mm in the assay on Penicillium chrysogenum [4]; 19 mm with Aspergillus niger [5]; 19 mm in the assay on Bacillus subtilis [6]; 15 mm in the assay with Pseudomonas aeruginosa [7]; 24 mm in the assay with Klebsiella pneumoniae [12].

Regarding `Cc1ccc(NS(=O)(=O)Cc2nnc(CS(=O)(=O)/C=C/S(=O)(=O)c3ccc(C)cc3)o2)cc1`, the result in the assay with A549 was inactive. The “diameter of the inhibition zone (DIZ)” value in the assay on Pseudomonas aeruginosa [1], in the assay with Staphylococcus aureus [2], with Penicillium chrysogenum [3], with Penicillium chrysogenum [4], with Aspergillus niger [5] and in the assay on Bacillus subtilis [6] was “inactive” in each case. The “diameter of the inhibition zone (DIZ)” value with Pseudomonas aeruginosa [7], in the assay on Klebsiella pneumoniae [8], in the assay with Staphylococcus aureus [9], with Bacillus subtilis [10], in the assay with Aspergillus niger [11] and with Klebsiella pneumoniae [12] was “inactive” each time.

Take `O=S(=O)(/C=C/S(=O)(=O)c1ccccc1)Cc1nnc(CS(=O)(=O)Nc2ccccc2)o1`: the outcome in the assay with A549 was inactive. Besides, the “diameter of the inhibition zone (DIZ)” value in the assay on Pseudomonas aeruginosa [1], in the assay with Penicillium chrysogenum [3], with Penicillium chrysogenum [4], with Aspergillus niger [5], in the assay on Pseudomonas aeruginosa [7] and in the assay on Klebsiella pneumoniae [8] was “inactive” in each case. For the same compound, the “diameter of the inhibition zone (DIZ)” value in the assay on Aspergillus niger [11] and in the assay on Klebsiella pneumoniae [12] was “inactive” throughout. For the same compound, the zone of inhibition at 50 µg/mL came out at 10 mm in the assay with Staphylococcus aureus [2] and 12 mm in the assay on Bacillus subtilis [6]. Also, the figures for the zone of inhibition at 100 µg/mL in the assay with Staphylococcus aureus [9] and in the assay on Bacillus subtilis [10] were 13 mm and 14 mm, respectively.

Take `Cc1ccc(NS(=O)(=O)Cc2nnc(CS(=O)(=O)/C=C/S(=O)(=O)c3ccc(C)cc3)s2)cc1`: the outcome in the assay with A549 was inactive. Besides, the zone of inhibition at 100 µg/mL in the assay on Pseudomonas aeruginosa [1] is 16 mm; in the assay with Penicillium chrysogenum [3], 23 mm; in the assay with Klebsiella pneumoniae [8], 25 mm; in the assay with Staphylococcus aureus [9], 20 mm; in the assay on Bacillus subtilis [10], 23 mm; with Aspergillus niger [11], 21 mm. For the same compound, the zone of inhibition at 50 µg/mL in the assay with Staphylococcus aureus [2] came out at 18 mm; in the assay with Penicillium chrysogenum [4] it was 20 mm; with Aspergillus niger [5], 18 mm; in the assay with Bacillus subtilis [6] it was 21 mm; in the assay with Pseudomonas aeruginosa [7], 14 mm; with Klebsiella pneumoniae [12] it was 23 mm.

In the case of `O=S(=O)(Cc1nnc(CS(=O)(=O)c2c[nH]cc2S(=O)(=O)c2ccccc2)s1)Nc1ccccc1`, in the assay on A549, the result was inactive. For the same compound, the zone of inhibition at 100 µg/mL in the assay with Pseudomonas aeruginosa [1] amounted to 15 mm; in the assay with Penicillium chrysogenum [3] it was 20 mm; in the assay with Klebsiella pneumoniae [8] it was 22 mm; with Staphylococcus aureus [9], 17 mm; with Bacillus subtilis [10], 20 mm; in the assay with Aspergillus niger [11] it was 18 mm. For the same compound, the zone of inhibition at 50 µg/mL worked out at 15 mm with Staphylococcus aureus [2]; 17 mm in the assay on Penicillium chrysogenum [4]; 16 mm in the assay with Aspergillus niger [5]; 18 mm with Bacillus subtilis [6]; 14 mm in the assay on Pseudomonas aeruginosa [7]; 20 mm in the assay with Klebsiella pneumoniae [12].

As for `O=S(=O)(Cc1nnc(CS(=O)(=O)C2CNN=C2S(=O)(=O)c2ccccc2)o1)Nc1ccccc1` (stereo unspecified), in the assay with A549, the result was inactive. The “diameter of the inhibition zone (DIZ)” value with Pseudomonas aeruginosa [1], in the assay with Staphylococcus aureus [2], in the assay with Penicillium chrysogenum [3], with Penicillium chrysogenum [4], in the assay with Aspergillus niger [5] and in the assay on Bacillus subtilis [6] was “inactive” throughout. Also, the “diameter of the inhibition zone (DIZ)” value in the assay with Pseudomonas aeruginosa [7], in the assay on Klebsiella pneumoniae [8], in the assay with Staphylococcus aureus [9], in the assay with Bacillus subtilis [10], in the assay on Aspergillus niger [11] and in the assay on Klebsiella pneumoniae [12] was “inactive” each time.

With `Cc1ccc(NS(=O)(=O)Cc2nnc(CS(=O)(=O)C3CNN=C3S(=O)(=O)c3ccc(C)cc3)s2)cc1` (stereo unspecified), the result in the assay with A549 was inactive. Also, the zone of inhibition at 100 µg/mL in the assay on Pseudomonas aeruginosa [1] was found to be 13 mm; in the assay on Penicillium chrysogenum [3] it was 16 mm; in the assay with Klebsiella pneumoniae [8], 18 mm; with Staphylococcus aureus [9], 13 mm; in the assay with Bacillus subtilis [10], 16 mm; in the assay on Aspergillus niger [11], 14 mm. The zone of inhibition at 50 µg/mL came to 11 mm in the assay with Staphylococcus aureus [2]; 13 mm in the assay on Penicillium chrysogenum [4]; 11 mm in the assay with Aspergillus niger [5]; 14 mm with Bacillus subtilis [6]; 11 mm with Pseudomonas aeruginosa [7]; 16 mm in the assay on Klebsiella pneumoniae [12].

Regarding `O=S(=O)(Cc1nnc(CS(=O)(=O)c2c[nH]nc2S(=O)(=O)c2ccccc2)o1)Nc1ccccc1`, the result in the assay with A549 was inactive. For the same compound, the zone of inhibition at 100 µg/mL with Pseudomonas aeruginosa [1] is 12 mm; in the assay with Penicillium chrysogenum [3], 15 mm; in the assay on Klebsiella pneumoniae [8], 17 mm; with Staphylococcus aureus [9], 12 mm; in the assay with Bacillus subtilis [10], 15 mm; in the assay on Aspergillus niger [11], 13 mm. For the same compound, the zone of inhibition at 50 µg/mL was determined as 10 mm in the assay with Staphylococcus aureus [2]; 12 mm in the assay with Penicillium chrysogenum [4]; 10 mm in the assay on Aspergillus niger [5]; 13 mm in the assay on Bacillus subtilis [6]; 10 mm in the assay on Pseudomonas aeruginosa [7]; 15 mm in the assay with Klebsiella pneumoniae [12].

As to `Cc1ccc(NS(=O)(=O)Cc2nnc(CS(=O)(=O)C3CNN=C3S(=O)(=O)c3ccc(C)cc3)n2N)cc1` (stereo unspecified), the result with A549 was inactive. Also, the zone of inhibition at 100 µg/mL is 15 mm in the assay with Pseudomonas aeruginosa [1]; 18 mm in the assay with Penicillium chrysogenum [3]; 20 mm in the assay with Klebsiella pneumoniae [8]; 15 mm in the assay on Staphylococcus aureus [9]; 18 mm with Bacillus subtilis [10]; 16 mm in the assay on Aspergillus niger [11]. For the same compound, the zone of inhibition at 50 µg/mL in the assay with Staphylococcus aureus [2] was found to be 13 mm; in the assay on Penicillium chrysogenum [4], 15 mm; in the assay on Aspergillus niger [5], 13 mm; in the assay with Bacillus subtilis [6], 16 mm; in the assay on Pseudomonas aeruginosa [7], 12 mm; in the assay on Klebsiella pneumoniae [12], 18 mm.
